# Reference: ChEMBL document CHEMBL1154861, “Antioxidant and antiviral activities of silybin fatty acid conjugates” (Eur J Med Chem, 2010)
# Columns and labels:
# [1] = system: Radical scavenging activity; experiment: Antioxidant activity assessed as DPPH radical scavenging activity for 10 mins; type: functional
# How it was run: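 Test compound in DMSO/MeOH 1:9 (0–20.0 mM, solution added) mixed 1:1 by volume with 0.1 mM DPPH in the same solvent; absorbance change followed at 540 nm over 10 min. IC50 is the concentration giving 50% absorbance reduction; three measurements in three independent experiments, mean with standard deviation.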
# Liver microsomes = experiment: Antioxidant activity in Wistar rat liver microsomes assessed as inhibition of lipid peroxidation after 1 hr by thiobarbiturate color reaction; type: functional, Microsome
# How it was run: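 Wistar rat liver microsomes in 50 mM Tris-HCl, 100 mM KCl, 0.1 mM EDTA, pH 7.4 (0.625 mg protein/mL). Compound (0–100 μM in DMSO, as added) incubated with tert-butylhydroperoxide (10 mM stock) at 37 °C for 1 h. TBA/TCA added, heated 90 °C 15 min, centrifuged, read at 535 nm. IC50 is 50% inhibition of colour; triplicates in three experiments.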
# [2] = Cytotoxicity against MDCK cells after 2 hrs by MTT assay; type: cell-based, Canis lupus familiaris; conditions: dog
# How it was run: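 MDCK cells seeded at 1.5×10^4 per well in DMEM/10% FCS for 4–5 h, washed, exposed to compound in Opti-MEM I with 0.2% DMSO for 2 h. Then washed and kept in DMEM with 0.2% BSA for 24 h at 37 °C, 5% CO2. Viability by MTT reduction; CC50 relative to untreated wells.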
# [3] = Selectivity index, ratio of CC50 for MDCK cells to EC50 for Influenza A virus (A/PR8/34(H1N1)); type: toxicity, cell-based; conditions: dog, read-out: Ratio CC50/EC50
# Influenza A virus = experiment: Antiviral activity against Influenza A virus (A/PR8/34(H1N1)) infected in MDCK cells assessed as inhibition of plaque formation; type: functional, organism-based; conditions: A/Puerto Rico/8/1934(H1N1)
# How it was run: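 Compound premixed with virus in Opti-MEM I with 0.2% DMSO for 30 min at room temperature. The mixture was applied to confluent MDCK monolayers (MOI 2.5×10^-4) for 1 h at room temperature, then washed. Cells were overlaid with agar medium containing trypsin and 0.2% BSA for about 2 days at 37 °C, then fixed with glutaraldehyde and stained with methylene blue. EC50 is the concentration cutting plaque number 50% versus untreated.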
SMILES,IC50 [1] [µM],IC50 (Liver microsomes) [µM],CC50 at 2 h [2] [µM],selectivity ratio [3],EC50 (Influenza A virus) [µM]
COc1cc(C2Oc3cc([C@H]4Oc5cc(O)cc(O)c5C(=O)[C@@H]4O)ccc3OC2CO)ccc1O (stereo partly drawn) [SILIBININ],2100,58.1,> 800,,
CCCCCCCCCCCCCCCC(=O)Oc1cc(O)c2c(c1)O[C@H](c1ccc3c(c1)OC(c1ccc(O)c(OC)c1)C(CO)O3)[C@@H](O)C2=O (stereo partly drawn),3600,28.9,,,
CCCCCCCC(=O)OCC1Oc2ccc([C@H]3Oc4cc(O)cc(O)c4C(=O)[C@@H]3O)cc2OC1c1ccc(O)c(OC)c1 (stereo partly drawn),3200,61.1,30,,
CCCCCCCCCCCC(=O)OCC1Oc2ccc([C@H]3Oc4cc(O)cc(O)c4C(=O)[C@@H]3O)cc2OC1c1ccc(O)c(OC)c1 (stereo partly drawn),2800,50.5,120,40,3
CCCC(=O)Oc1cc(O)c2c(c1)O[C@H](c1ccc3c(c1)OC(c1ccc(O)c(OC)c1)C(CO)O3)[C@@H](O)C2=O (stereo partly drawn),2300,101,300,21.4,14
CCCC(=O)OCC1Oc2ccc([C@H]3Oc4cc(O)cc(O)c4C(=O)[C@@H]3O)cc2OC1c1ccc(O)c(OC)c1 (stereo partly drawn),3400,91.7,300,12.5,24
CCCCCCCCCCCCCCCC(=O)OCC1Oc2ccc([C@H]3Oc4cc(O)cc(O)c4C(=O)[C@@H]3O)cc2OC1c1ccc(O)c(OC)c1 (stereo partly drawn),3200,51.9,> 480,> 160,3
CCCCCCCC(=O)Oc1cc(O)c2c(c1)O[C@H](c1ccc3c(c1)OC(c1ccc(O)c(OC)c1)C(CO)O3)[C@@H](O)C2=O (stereo partly drawn),4000,117,240,40,6
CCCCCCCCCCCC(=O)Oc1cc(O)c2c(c1)O[C@H](c1ccc3c(c1)OC(c1ccc(O)c(OC)c1)C(CO)O3)[C@@H](O)C2=O (stereo partly drawn),3000,44.7,> 560,> 93.3,6
